Legend:
SR = experiment: Growth inhibition of human SR cells assessed as cell growth at 10^-8 M incubated for 48 hrs by sulforhodamine B assay; format: functional; conditions: read-out: Activity
[1] = Growth inhibition of human OVCAR8 cells incubated for 48 hrs by sulforhodamine B assay; format: functional; conditions: OVCAR-8, 48 h
In short: (§1)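 Cells were plated at 5,000–40,000 per well according to doubling time and preincubated 24 h at 37 °C in 5% CO2; time-zero plates were then TCA-fixed. Five concentrations (10-fold or ½-log dilutions, DMSO stock) were incubated 48 h. Cells were TCA-fixed, stained with 0.4% SRB and read at 515 nm. GI50 was taken where [(Ti−Tz)/(C−Tz)]×100 = 50.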

NCI-H226 = experiment: Growth inhibition of human NCI-H226 cells incubated for 48 hrs by sulforhodamine B assay; format: functional; conditions: NCI-H226, 48 h; in short: as §1
[2] = Growth inhibition of human RXF393 cells assessed as cell growth at 10^-5 M incubated for 48 hrs by sulforhodamine B assay; format: functional; conditions: RXF 393, 48 h, read-out: Activity
[3] = Growth inhibition of human HOP62 cells assessed as cell growth at 10 uM incubated for 48 hrs by sulforhodamine B assay; format: functional; conditions: HOP-62, 48 h, read-out: Activity
MDA-MB-468 = experiment: Growth inhibition of human MDA-MB-468 cells assessed as cell growth at 10 uM incubated for 48 hrs by sulforhodamine B assay; format: functional; conditions: MDA-MB-468, 48 h, read-out: Activity
[4] = Growth inhibition of human SF539 cells assessed as cell growth at 10^-6 M incubated for 48 hrs by sulforhodamine B assay; format: functional; conditions: SF-539, 48 h, read-out: Activity
NCI-H23 = experiment: Growth inhibition of human NCI-H23 cells assessed as cell growth at 10^-7 M incubated for 48 hrs by sulforhodamine B assay; format: functional; conditions: NCI-H23, 48 h, read-out: Activity
[5] = Growth inhibition of human LOXIMVI cells incubated for 48 hrs by sulforhodamine B assay; format: functional; conditions: LOX IMVI; in short: as §1
[6] = Growth inhibition of human Caki1 cells assessed as cell growth at 10^-4 M incubated for 48 hrs by sulforhodamine B assay; format: functional; conditions: CAKI-1, 48 h, read-out: Activity
In short: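 Cells seeded at 5,000–40,000/well according to doubling time and preincubated 24 h at 37 °C, 5% CO2. Time-zero plates were TCA-fixed. DMSO concentrate was diluted in medium with 50 µg/ml gentamicin to give five concentrations (10-fold or ½ log steps), then exposed 48 h. Cells were TCA-fixed, stained with 0.4% SRB and read at 515 nm. Percent growth was taken against time-zero and control; GI50, TGI and LC50 derived.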

SK-MEL-2 = experiment: Growth inhibition of human SK-MEL-2 cells assessed as cell growth at 10^-4 M incubated for 48 hrs by sulforhodamine B assay; format: functional; conditions: SK-MEL-2, 48 h, read-out: Activity
[7] = Growth inhibition of human LOXIMVI cells assessed as cell growth at 10^-5 M incubated for 48 hrs by sulforhodamine B assay; format: functional; conditions: LOX IMVI, read-out: Activity
786-0 = experiment: Growth inhibition of human 786-0 cells assessed as cell growth at 10^-5 M incubated for 48 hrs by sulforhodamine B assay; format: functional; conditions: 786-0, 48 h, read-out: Activity
In short: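 Five-dose assay: five concentrations from 10-fold or ½-log serial dilutions. Cells are plated at 5,000–40,000 per well according to doubling time, grown 24 h, then exposed 48 h at 37 °C, 5% CO₂. Fixed with cold 50% TCA (final addition) for 60 min at 4 °C and stained with 0.4% SRB in 1% acetic acid. Bound dye is solubilized in 10 mM Tris base and read at 515 nm. GI₅₀ is where [(Ti−Tz)/(C−Tz)]×100 = 50, with a time-zero plate as Tz.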

Malme-3M = experiment: Growth inhibition of human MALME-3M cells assessed as cell growth at 10 uM incubated for 48 hrs by sulforhodamine B assay; format: functional; conditions: read-out: Activity
NCI-H522 = experiment: Growth inhibition of human NCI-H522 cells assessed as cell growth at 10^-4 M incubated for 48 hrs by sulforhodamine B assay; format: functional; conditions: NCI-H522, 48 h, read-out: Activity
[8] = Growth inhibition of human SNB19 cells assessed as cell growth at 10^-8 M incubated for 48 hrs by sulforhodamine B assay; format: functional; conditions: SNB-19, 48 h, read-out: Activity
[9] = Growth inhibition of human RXF393 cells incubated for 48 hrs by sulforhodamine B assay; format: functional; conditions: RXF 393, 48 h; in short: as §1
[10] = Growth inhibition of human PC3 cells assessed as cell growth at 10^-4 M incubated for 48 hrs by sulforhodamine B assay; format: functional; conditions: PC-3, 48 h, read-out: Activity
[11] = Growth inhibition of human renal cancer cells incubated for 48 hrs by sulforhodamine B assay; format: functional; conditions: Cancer cell lines; for CC50: read-out: LC50 (the source's name)
MDA-MB-231 = experiment: Growth inhibition of human MDA-MB-231 cells assessed as cell growth at 10^-8 M incubated for 48 hrs by sulforhodamine B assay; format: functional; conditions: MDA-MB-231, 48 h, read-out: Activity
Albumin = Albumin (Bos taurus, UniProt P02769); experiment: Binding affinity to bovine serum albumin assessed as enhancement in emission spectra up to 20 uM by fluorescence spectroscopic analysis relative to control; format: ADME; conditions: cattle, isolated protein
Sequence of Albumin (P02769 whole entry): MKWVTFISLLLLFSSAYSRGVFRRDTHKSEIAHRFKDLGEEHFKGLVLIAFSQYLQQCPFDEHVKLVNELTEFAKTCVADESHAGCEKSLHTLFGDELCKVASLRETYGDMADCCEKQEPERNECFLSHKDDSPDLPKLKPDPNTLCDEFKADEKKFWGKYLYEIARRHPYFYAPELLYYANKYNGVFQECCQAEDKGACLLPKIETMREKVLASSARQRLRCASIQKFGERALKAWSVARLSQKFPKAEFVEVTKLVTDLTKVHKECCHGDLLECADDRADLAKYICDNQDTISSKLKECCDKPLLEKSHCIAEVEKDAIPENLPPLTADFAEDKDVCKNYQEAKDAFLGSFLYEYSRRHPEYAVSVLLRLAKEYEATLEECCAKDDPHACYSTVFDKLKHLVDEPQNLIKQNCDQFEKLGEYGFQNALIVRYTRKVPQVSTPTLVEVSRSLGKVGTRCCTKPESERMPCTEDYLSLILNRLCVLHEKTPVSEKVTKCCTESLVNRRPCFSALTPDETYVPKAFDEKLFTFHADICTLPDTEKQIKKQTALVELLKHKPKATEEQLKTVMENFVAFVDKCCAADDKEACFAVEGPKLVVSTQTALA
In short: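 Fluorescence titration of 10 µM BSA in 0.1 M phosphate buffer pH 7.4 with compound at 0–20 µM, diluted from DMSO stocks. Excitation 280 nm, slit 10 nm, 1 cm quartz cell, 300 K. Changes in the 350 nm Trp emission, new bands near 370–373 nm and isoemissive points are read against BSA alone.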

K562 = experiment: Growth inhibition of human K562 cells assessed as cell growth at 10 uM incubated for 48 hrs by sulforhodamine B assay; format: functional; conditions: K562, 48 h, read-out: Activity
[12] = Growth inhibition of human HOP62 cells assessed as cell growth at 10^-7 M incubated for 48 hrs by sulforhodamine B assay; format: functional; conditions: HOP-62, 48 h, read-out: Activity
U-251 = experiment: Growth inhibition of human U251 cells assessed as cell growth at 10^-6 M incubated for 48 hrs by sulforhodamine B assay; format: functional; conditions: U-251, 48 h, read-out: Activity
[13] = read-out: LC50 (the source's name)
[14] = read-out: pLC50 (the source's name) (converted)

Fc1ccc(-c2nc(Nc3ccc(-c4nc5ccccc5[nH]4)cc3)nc(N3CCOCC3)n2)cc1
growth at 0.01 µM (SR): 108%
GI50 ([1]; read-out: GI50): 3.26 µM
CC50 [1, 13]: > 100 µM
TGI ([1]; read-out: TGI): 10.8 µM
GI50 ([1]; read-out: pGI50 (converted)): 3.24 µM
CC50 [1, 14]: > 100 µM
TGI ([1]; read-out: pTGI (converted)): 10.7 µM
GI50 (NCI-H226; read-out: GI50): 3.32 µM
CC50 (NCI-H226; [13]): > 100 µM
TGI (NCI-H226; read-out: TGI): 8.6 µM
GI50 (NCI-H226; read-out: pGI50 (converted)): 3.31 µM
CC50 (NCI-H226; [14]): > 100 µM
TGI (NCI-H226; read-out: pTGI (converted)): 8.51 µM
growth at 10 µM [2]: -37%
growth at 10 µM [3]: -27.3%
growth at 10 µM (MDA-MB-468): -1.23%
growth at 1 µM [4]: 80%
growth at 0.1 µM (NCI-H23): 91%
GI50 ([5]; read-out: GI50): 1.78 µM
TGI ([5]; read-out: TGI): 3.59 µM
GI50 ([5]; read-out: pGI50 (converted)): 1.78 µM
TGI ([5]; read-out: pTGI (converted)): 3.63 µM
growth at 100 µM [6]: -29%
growth at 100 µM (SK-MEL-2): -50%
growth at 10 µM [7]: -73%
growth at 10 µM (786-0): -70%
growth at 10 µM (Malme-3M): -65.7%
growth at 100 µM (NCI-H522): -31%
growth at 0.01 µM [8]: 102%
GI50 ([9]; read-out: GI50): 0.459 µM
CC50 [9, 13]: > 100 µM
TGI ([9]; read-out: TGI): 2.51 µM
GI50 ([9]; read-out: pGI50 (converted)): 0.457 µM
CC50 [9, 14]: > 100 µM
TGI ([9]; read-out: pTGI (converted)): 2.51 µM
growth at 100 µM [10]: -6%
GI50 [11]: 2.03 µM
TGI [11]: 7.36 µM
CC50 [11]: 7.83 µM
growth at 0.01 µM (MDA-MB-231): 92%
Activity (Albumin): 71.83%
growth at 10 µM (K562): -22%
growth at 0.1 µM [12]: 97%
growth at 1 µM (U-251): 70%

c1ccc2[nH]c(-c3ccc(Nc4nc(N5CCCCC5)nc(N5CCOCC5)n4)cc3)nc2c1
growth at 0.01 µM (SR): 95%
GI50 ([1]; read-out: GI50): 3.24 µM
CC50 [1, 13]: > 100 µM
TGI ([1]; read-out: TGI): 14.3 µM
GI50 ([1]; read-out: pGI50 (converted)): 3.24 µM
CC50 [1, 14]: > 100 µM
TGI ([1]; read-out: pTGI (converted)): 14.1 µM
GI50 (NCI-H226; read-out: GI50): 3.2 µM
CC50 (NCI-H226; [13]): > 100 µM
TGI (NCI-H226; read-out: TGI): 17.7 µM
GI50 (NCI-H226; read-out: pGI50 (converted)): 3.16 µM
CC50 (NCI-H226; [14]): > 100 µM
TGI (NCI-H226; read-out: pTGI (converted)): 17.8 µM
growth at 10 µM [2]: -43%
growth at 10 µM [3]: -45.2%
growth at 10 µM (MDA-MB-468): -3.66%
growth at 1 µM [4]: 89%
growth at 0.1 µM (NCI-H23): 93%
GI50 ([5]; read-out: GI50): 1.75 µM
CC50 [5, 13]: 7.31 µM
TGI ([5]; read-out: TGI): 3.58 µM
GI50 ([5]; read-out: pGI50 (converted)): 1.74 µM
CC50 [5, 14]: 7.24 µM
TGI ([5]; read-out: pTGI (converted)): 3.55 µM
growth at 100 µM [6]: -32%
growth at 100 µM (SK-MEL-2): -68%
growth at 10 µM [7]: -72%
growth at 10 µM (786-0): -78%
growth at 10 µM (Malme-3M): -50.2%
growth at 100 µM (NCI-H522): -29%
growth at 0.01 µM [8]: 101%
GI50 ([9]; read-out: GI50): 0.808 µM
CC50 [9, 13]: > 100 µM
TGI ([9]; read-out: TGI): 3.28 µM
GI50 ([9]; read-out: pGI50 (converted)): 0.813 µM
CC50 [9, 14]: > 100 µM
TGI ([9]; read-out: pTGI (converted)): 3.31 µM
growth at 100 µM [10]: -19%
GI50 [11]: 2.46 µM
TGI [11]: 11.8 µM
CC50 [11]: 8.29 µM
growth at 0.01 µM (MDA-MB-231): 99%
Activity (Albumin): 49.74%
growth at 10 µM (K562): -6.74%
growth at 0.1 µM [12]: 96%
growth at 1 µM (U-251): 76%

— ChEMBL document CHEMBL3808334, “Synthesis and in vitro evaluation of novel triazine analogues as anticancer agents and their interaction studies with bovine serum albumin” (Eur J Med Chem, 2016)
